From ChEMBL document CHEMBL1153955, “Indolylarylsulfones bearing natural and unnatural amino acids. Discovery of potent inhibitors of HIV-1 non-nucleoside wild type and resistant mutant strains reverse transcriptase and coxsackie B4 virus” (J Med Chem, 2009)

Legend:
Human respirovirus 3 = assay: Antiviral activity against Parainfluenza virus type 3 in african green monkey Vero cells assessed as protection against virus-induced cytopathicity; type: functional, organism-based; conditions: Human respirovirus 3, Vero
Method in brief: (§1)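 Confluent cell monolayers inoculated with 100 CCID₅₀ virus. After 1-2 h adsorption, residual virus removed and cultures incubated with varying compound concentrations. Cytopathicity scored once it reached completion in untreated infected controls. EC₅₀ = dose reducing virus-induced cytopathogenicity by 50%.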

[1] = test system: Mammalian orthoreovirus 1; assay: Antiviral activity against Reovirus 1 in african green monkey Vero cells assessed as protection against virus-induced cytopathicity; type: functional, organism-based; conditions: Mammalian orthoreovirus 1, Vero; method in brief: as §1
Coxsackievirus B4 [2] = assay: Antiviral activity against Coxsackievirus B4 in human HeLa cells assessed as protection against virus-induced cytopathicity; type: functional, organism-based; conditions: Enterovirus B; method in brief: as §1
Influenza A virus [3] = assay: Antiviral activity against influenza H1N1 virus in MDCK cells assessed as reduction of virus-induced cytopathicity by MTS method; type: functional, organism-based; conditions: Influenza A virus, H1N1, MDCK
Influenza A virus [4] = assay: Antiviral activity against influenza H1N1 virus in MDCK cells assessed as reduction of virus-induced cytopathicity by visual cytopathic effect scoring method; type: functional, organism-based
Influenza A virus H3N2 [5] = assay: Antiviral activity against influenza H3N2 virus in MDCK cells assessed as reduction of virus-induced cytopathicity by visual cytopathic effect scoring method; type: functional, organism-based
Coxsackievirus B4 [6] = assay: Antiviral activity against Coxsackievirus B4 in african green monkey Vero cells assessed as protection against virus-induced cytopathicity; type: functional, organism-based; conditions: Enterovirus B; method in brief: as §1
Influenza B virus [7] = assay: Antiviral activity against influenza B virus in MDCK cells assessed as reduction of virus-induced cytopathicity by MTS method; type: functional, organism-based
[8] = Cytotoxicity against feline CRFK cells by MTS assay; type: cell-based, Felis catus; conditions: cat
Sindbis virus = assay: Antiviral activity against Sindbis virus in african green monkey Vero cells assessed as protection against virus-induced cytopathicity; type: functional, organism-based; method in brief: as §1
Human alphaherpesvirus 1 [9] = assay: Antiviral activity against HSV1 KOS in human HEL cells assessed as protection against virus-induced cytopathicity; type: functional, organism-based; conditions: Human alphaherpesvirus 1, KOS
Feline coronavirus = assay: Antiviral activity against Feline coronavirus in feline […] cells assessed as inhibition of virus-induced cytopathicity; type: functional, organism-based; conditions: Alphacoronavirus 1
[10] = test system: Human immunodeficiency virus 2; assay: Antiviral activity against HIV2 ROD in human CEM cells assessed as protection against virus-induced cytopathicity after 4 days; type: functional, organism-based; conditions: Human immunodeficiency virus 2, ROD, CCRF-CEM, 96 h
Method in brief: (§2)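 CEM cells (~3 × 10⁵ cells/mL) infected with ~100 CCID₅₀ per mL of HIV-1 (IIIB) or HIV-2 (ROD), then seeded into wells containing compound dilutions. After 4 days at 37 °C, syncytium (giant cell) formation was examined microscopically. EC₅₀ = concentration protecting CEM cells from HIV cytopathicity by 50%.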

Influenza A virus H3N2 [11] = assay: Antiviral activity against influenza H3N2 virus in MDCK cells assessed as reduction of virus-induced cytopathicity by MTS method; type: functional, organism-based
Influenza B virus [12] = assay: Antiviral activity against influenza B virus in MDCK cells assessed as reduction of virus-induced cytopathicity by visual cytopathic effect scoring method; type: functional, organism-based
Vaccinia virus = assay: Antiviral activity against Vaccinia virus Lederle in human HEL cells assessed as protection against virus-induced cytopathicity; type: functional, organism-based; conditions: Orthopoxvirus vaccinia
[13] = test system: Human immunodeficiency virus 1; assay: Antiviral activity against HIV1 3B in human CEM cells assessed as protection against virus-induced cytopathicity after 4 days; type: functional, organism-based; conditions: Human immunodeficiency virus 1, 3B, CCRF-CEM, 96 h; method in brief: as §2
Punta Toro virus = assay: Antiviral activity against Punta Toro virus in african green monkey Vero cells assessed as protection against virus-induced cytopathicity; type: functional, organism-based; method in brief: as §1
Human alphaherpesvirus 2 = assay: Antiviral activity against HSV2 G in human HEL cells assessed as protection against virus-induced cytopathicity; type: functional, organism-based; conditions: Human alphaherpesvirus 2, strain G; method in brief: as §1
Felid alphaherpesvirus 1 = assay: Antiviral activity against Feline herpesvirus in feline […] cells assessed as inhibition of virus-induced cytopathicity; type: functional, organism-based
[14] = test system: Vesicular stomatitis virus; assay: Antiviral activity against VSV in human HEL cells assessed as protection against virus-induced cytopathicity; type: functional, organism-based
L1210 = assay: Antiproliferative activity against mouse L1210 cells after 2 days; type: cell-based; conditions: L1210, 48 h
Method in brief: (§3)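 Cells seeded at 5 × 10⁴ to 7.5 × 10⁴ cells/200 µL with or without serial compound dilutions; incubated at 37 °C for 2 days (L1210) or 3 days (Molt4/C8, CEM). Cell numbers counted with a Coulter counter. CC₅₀ = concentration reducing proliferation by 50% versus untreated controls, read from plots of cell number (% of control) against concentration. Means of at least two independent experiments.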

[15] = test system: Respiratory syncytial virus; assay: Antiviral activity against RSV Long in human HeLa cells assessed as protection against virus-induced cytopathicity; type: functional, organism-based; method in brief: as §1
CCRF-CEM = assay: Antiproliferative activity against human CEM cells after 3 days; type: cell-based; conditions: 72 h; method in brief: as §3
[16] = molecular target: Human immunodeficiency virus type 1 reverse transcriptase (Human immunodeficiency virus 1, UniProt Q72547, L100I); assay: Inhibition of HIV1 reverse transcriptase p66/p51 L100I mutant; conditions: read-out: IC50
Method in brief: (§4)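 Substrate was 0.5 µg poly(rA)/oligo(dT) 10:1 (0.3 µM 3′-OH ends) with 10 µM [³H]dTTP, at 37 °C. Acid-precipitable radioactivity was counted on GF/C filters after TCA washes.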

[17] = Antiproliferative activity against human Molt4/C8 cells after 3 days; type: cell-based; conditions: MOLT-4, 72 h; method in brief: as §3
Human alphaherpesvirus 1 [18] = assay: Antiviral activity against thymidine kinase deficient and acyclovir resistant HSV1 KOS in human HEL cells assessed as protection against virus-induced cytopathicity; type: functional, organism-based; conditions: Human alphaherpesvirus 1, KOS
[19] = molecular target: Human immunodeficiency virus type 1 reverse transcriptase (Human immunodeficiency virus 1, UniProt Q72547, Y181I); assay: Inhibition of HIV1 reverse transcriptase p66/p51 Y181I mutant; conditions: read-out: IC50; method in brief: as §4
[20] = Cytotoxicity against african green monkey Vero cells assessed as drug level causing microscopically detectable alteration of normal cell morphology after 3 days; type: cell-based; conditions: chlorocebus sabaeus
Method in brief: (§5)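 Serial compound dilutions added to confluent HeLa or Vero monolayers. MCC = minimum concentration causing microscopically detectable alteration of cell morphology after 3 days of incubation.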

[21] = molecular target: Human immunodeficiency virus type 1 reverse transcriptase (Human immunodeficiency virus 1, UniProt Q72547, K103N); assay: Inhibition of HIV1 reverse transcriptase p66/p51 K103N mutant; conditions: read-out: IC50; method in brief: as §4
[22] = Cytotoxicity against human HEL cells assessed as drug level causing microscopically detectable alteration of normal cell morphology after 3 days; type: cell-based
[23] = Cytotoxicity against human HeLa cells assessed as drug level causing microscopically detectable alteration of normal cell morphology after 3 days; type: cell-based; method in brief: as §5
[24] = Cytotoxicity against MDCK cells assessed as drug level causing microscopically detectable alteration of normal cell morphology; type: cell-based, Canis lupus familiaris; conditions: dog
[25] = Cytotoxicity against MDCK cells by MTS assay; type: cell-based, Canis lupus familiaris; conditions: dog
[26] = molecular target: Human immunodeficiency virus type 1 reverse transcriptase (Human immunodeficiency virus 1, UniProt Q72547); assay: Inhibition of HIV1 reverse transcriptase p66/p51; conditions: read-out: IC50
[27] = test system: Vesicular stomatitis virus; assay: Antiviral activity against VSV in human HeLa cells assessed as protection against virus-induced cytopathicity; type: functional, organism-based

| SMILES | EC50 (Human respirovirus 3) [µM] | EC50 [1] [µM] | EC50 (Coxsackievirus B4 [2]) [µM] | EC50 (Influenza A virus [3]) [µM] | EC50 (Influenza A virus [4]) [µM] | EC50 (Influenza A virus H3N2 [5]) [µM] | EC50 (Coxsackievirus B4 [6]) [µM] | EC50 (Influenza B virus [7]) [µM] | CC50 [8] [µM] | EC50 (Sindbis virus) [µM] | EC50 (Human alphaherpesvirus 1 [9]) [µM] | EC50 (Feline coronavirus) [µM] | EC50 [10] [µM] | EC50 (Influenza A virus H3N2 [11]) [µM] | EC50 (Influenza B virus [12]) [µM] | EC50 (Vaccinia virus) [µM] | EC50 [13] [µM] | EC50 (Punta Toro virus) [µM] | EC50 (Human alphaherpesvirus 2) [µM] | EC50 (Felid alphaherpesvirus 1) [µM] | further results |
| --- | --- | --- | --- | --- | --- | --- | --- | --- | --- | --- | --- | --- | --- | --- | --- | --- | --- | --- | --- | --- | --- |
| Cc1cc(C)cc(S(=O)(=O)c2c(C(N)=O)[nH]c3ccc(Cl)c(F)c23)c1 | > 100 | > 100 | 27 | > 4 | > 4 | > 4 | 100 | > 4 | > 100 | > 100 | > 20 | > 100 | > 10 | > 4 | > 4 | > 20 | 0.001 | > 100 | > 20 | > 100 | EC50 [14]: > 20 µM; IC50 (L1210): 46 µM; EC50 [15]: > 100 µM; IC50 (CCRF-CEM): > 28 µM; IC50 [16]: 0.002 µM; IC50 [17]: 14 µM; EC50 (Human alphaherpesvirus 1 [18]): > 20 µM; IC50 [19]: 0.029 µM; MCC at 72 h [20]: > 100 µM; IC50 [21]: 0.006 µM; MCC at 72 h [22]: > 100 µM; MCC at 72 h [23]: > 100 µM; MCC [24]: 20 µM; CC50 [25]: 40.6 µM; IC50 [26]: 0.003 µM; EC50 [27]: > 100 µM |
| Cc1cc(C)cc(S(=O)(=O)c2c(C(=O)NCCS(N)(=O)=O)[nH]c3ccc([N+](=O)[O-])cc23)c1 | > 20 | > 20 | ≥ 20 | > 4 | > 4 | > 4 | > 20 | > 4 | > 100 | > 20 | > 4 | > 100 | > 10 | > 4 | > 4 | > 4 | 0.0027 | > 20 | > 4 | > 100 | EC50 [14]: > 4 µM; IC50 (L1210): 408 µM; EC50 [15]: 20 µM; IC50 (CCRF-CEM): 200 µM; IC50 [16]: 0.388 µM; IC50 [17]: 244 µM; EC50 (Human alphaherpesvirus 1 [18]): > 4 µM; IC50 [19]: > 40 µM; MCC at 72 h [20]: 100 µM; IC50 [21]: 0.787 µM; MCC at 72 h [22]: 20 µM; MCC at 72 h [23]: ≥ 100 µM; MCC [24]: 20 µM; CC50 [25]: 32.7 µM; IC50 [26]: 0.061 µM; EC50 [27]: ≥ 100 µM |
| Cc1cc(C)cc(S(=O)(=O)c2c(C(=O)NC(C)CC(N)=O)[nH]c3ccc(Br)cc23)c1 (stereo not drawn) | > 20 | > 20 | ≥ 20 | > 4 | > 4 | > 4 | > 20 | > 4 | 11.1 | > 20 | > 4 | > 4 | > 10 | > 4 | > 4 | > 4 | 0.0015 | > 20 | > 4 | > 4 | EC50 [14]: > 4 µM; IC50 (L1210): 16 µM; EC50 [15]: > 20 µM; IC50 (CCRF-CEM): 18 µM; IC50 [16]: 0.296 µM; IC50 [17]: 16 µM; EC50 (Human alphaherpesvirus 1 [18]): > 4 µM; IC50 [19]: 15.8 µM; MCC at 72 h [20]: ≥ 20 µM; IC50 [21]: 0.321 µM; MCC at 72 h [22]: 20 µM; MCC at 72 h [23]: ≥ 20 µM; MCC [24]: ≥ 4 µM; CC50 [25]: 79 µM; IC50 [26]: 0.081 µM; EC50 [27]: > 20 µM |
